Data reported in ChEMBL document CHEMBL3864176, “New Series of BPL Inhibitors To Probe the Ribose-Binding Pocket of Staphylococcus aureus Biotin Protein Ligase” (ACS Med Chem Lett, 2016).
Activity calls are given as the source filed them. No cut-off for these calls is given here.

Tests used:
[1] = Inhibition of Staphylococcus aureus biotin protein ligase assessed as reduction in 3H-biotin incorporation into Staphylococcus aureus pyruvate carboxylase biotin domain after 10 mins by liquid scintillation counting analysis
Procedure, shortened: (§1)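 Recombinant S. aureus BPL; enzymatic incorporation of radiolabeled biotin onto an acceptor protein measured across varying inhibitor concentrations to give IC50. Ki calculated from IC50 assuming competitive inhibition versus biotin, using the known KM for biotin.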

Biotin--protein ligase = target: T1, Biotin--protein ligase (Homo sapiens, UniProt P50747); assay: Inhibition of human biotin protein ligase assessed as reduction in 3H-biotin incorporation into pyruvate carboxylase biotin domain after 10 mins by liquid scintillation counting analysis
T1 sequence (P50747 whole entry): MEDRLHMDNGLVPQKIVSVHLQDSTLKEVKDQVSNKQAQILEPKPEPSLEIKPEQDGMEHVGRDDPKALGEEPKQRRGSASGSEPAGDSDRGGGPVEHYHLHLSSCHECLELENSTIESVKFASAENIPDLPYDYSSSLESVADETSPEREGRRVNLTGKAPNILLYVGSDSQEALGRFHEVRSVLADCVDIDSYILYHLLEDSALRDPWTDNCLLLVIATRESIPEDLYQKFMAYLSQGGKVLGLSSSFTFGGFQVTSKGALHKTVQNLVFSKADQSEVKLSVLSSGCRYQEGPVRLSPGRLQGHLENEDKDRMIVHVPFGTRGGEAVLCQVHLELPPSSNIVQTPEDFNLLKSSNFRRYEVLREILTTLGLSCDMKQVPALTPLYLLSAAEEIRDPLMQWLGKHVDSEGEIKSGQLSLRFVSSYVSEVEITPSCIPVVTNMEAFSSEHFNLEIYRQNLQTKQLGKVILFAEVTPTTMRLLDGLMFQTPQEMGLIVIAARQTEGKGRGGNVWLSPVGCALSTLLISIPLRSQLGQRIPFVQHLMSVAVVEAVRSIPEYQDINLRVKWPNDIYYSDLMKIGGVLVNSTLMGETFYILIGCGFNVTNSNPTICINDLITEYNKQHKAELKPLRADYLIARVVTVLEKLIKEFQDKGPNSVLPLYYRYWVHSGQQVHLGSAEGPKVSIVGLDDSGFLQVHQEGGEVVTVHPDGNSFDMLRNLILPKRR
Procedure, shortened: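 Recombinant human BPL; radiolabeled biotin transfer onto an acceptor protein measured with 100 μM compound included in the assay medium.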

Staphylococcus aureus [2] = assay: Growth inhibition of Staphylococcus aureus ATCC 49775 after 16 to 20 hrs by microbroth dilution method relative to control; assay type: functional; design: concentration or dose not given beside the values
Procedure, shortened: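 S. aureus ATCC 49775 cultured with compound; growth read spectrophotometrically at 600 nm 20 h post-treatment. Activity called where culture optical density fell by >40% relative to nontreated controls.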

Staphylococcus aureus [3] = assay: Growth inhibition of Staphylococcus aureus RN4220 harboring pCN51 at 16 ug/ml measured every 30 mins for 16 hrs; assay type: functional
Procedure, shortened: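 Cultures grown in medium with 16 μg/mL compound for 16 h; optical density read every 30 min and compared with nontreated controls. Part of a target-overexpression test of the BPL mechanism.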

[4] = Cytotoxicity against human HepG2 cells assessed as decrease in cell viability at 40 ug/ml after 24 to 48 hrs by WST-1 assay; assay type: toxicity, cell-based
Procedure, shortened: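 Cultured HepG2 cells (ATCC HB-8065) exposed to compound at a single concentration of 40 μg/mL to assess cytotoxicity.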

[5] = Inhibition of Staphylococcus aureus C-terminal His6-tagged biotin protein ligase assessed as reduction in 3H-biotin incorporation into biotin domain of substrate; procedure, shortened: as §1
[6] = Selectivity ratio of Ki for Staphylococcus aureus C-terminal His6-tagged biotin protein ligase to Ki for human C-terminal His6-tagged biotin protein ligase
Procedure, shortened: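 Recombinant S. aureus and human BPLs; enzymatic incorporation of radiolabeled biotin onto an acceptor protein measured across varying compound concentrations. IC50 converted to Ki assuming competition with biotin, using the known biotin KM. Human enzyme tested with 100 μM compound in the assay.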

| Ki (Biotin--protein ligase) [µM] | Compound | Ki [1] [µM] | growth inhibition (GI) (Staphylococcus aureus [2]) [%] | growth inhibition (GI) (Staphylococcus aureus [3]) | Activity [4] [µg/mL] | Ki [5] [µM] | Ratio Ki [6] |
| --- | --- | --- | --- | --- | --- | --- | --- |
| > 16 | O=C1N[C@H]2[C@H](CS[C@H]2CCCCCc2cn(Cc3cccc(O)c3)nn2)N1 | > 10 |  |  |  |  |  |
| > 16 | O=C1N[C@H]2[C@H](CS[C@H]2CCCCCc2cn(Cc3ccccc3F)nn2)N1 | > 10 |  |  |  |  |  |
| > 16 | O=C1N[C@H]2[C@H](CS[C@H]2CCCCCc2cn(Cc3ccc(C(=O)O)cc3)nn2)N1 | 0.67 |  |  |  |  |  |
| > 16 | O=C1N[C@H]2[C@H](CS[C@H]2CCCCCc2cn(Cc3ccccc3Br)nn2)N1 | 0.96 | >40 |  |  |  |  |
| > 16 | O=C1N[C@H]2[C@H](CS[C@H]2CCCCCc2cn(Cc3ccccc3O)nn2)N1 | > 10 |  |  |  |  |  |
| > 16 | COc1cccc(Cn2cc(CCCCC[C@@H]3SC[C@@H]4NC(=O)N[C@@H]43)nn2)c1 | 1.1 |  |  |  |  |  |
|  | Cc1ccc2oc(=O)n(CCCCn3cc(CCCCC[C@@H]4SC[C@@H]5NC(=O)N[C@@H]54)nn3)c2c1 |  |  |  |  | 0.09 | > 1000 |
| > 16 | O=C1N[C@H]2[C@H](CS[C@H]2CCCCCc2cn(Cc3ccc(C(F)(F)F)cc3)nn2)N1 | > 10 |  |  |  |  |  |
| > 16 | Nc1cccc(Cn2cc(CCCCC[C@@H]3SC[C@@H]4NC(=O)N[C@@H]43)nn2)c1 | > 10 |  |  |  |  |  |
| > 16 | O=C1N[C@H]2[C@H](CS[C@H]2CCCCCc2cn(Cc3ccc(O)cc3)nn2)N1 | 1.59 |  |  |  |  |  |
| > 16 | O=C1N[C@H]2[C@H](CS[C@H]2CCCCCc2cn(Cc3cccc(C(F)(F)F)c3)nn2)N1 | > 10 |  |  |  |  |  |
| > 16 | O=C1N[C@H]2[C@H](CS[C@H]2CCCCCc2cn(Cc3cccc(Cl)c3)nn2)N1 | 0.39 | >40 |  | > 40 |  |  |
| > 16 | COc1ccccc1Cn1cc(CCCCC[C@@H]2SC[C@@H]3NC(=O)N[C@@H]32)nn1 | 0.53 |  |  |  |  |  |
| > 16 | O=C1N[C@H]2[C@H](CS[C@H]2CCCCCc2cn(Cc3cccc(I)c3)nn2)N1 | > 10 |  |  |  |  |  |
| > 16 | O=C1N[C@H]2[C@H](CS[C@H]2CCCCCc2cn(Cc3ccccc3Cl)nn2)N1 | > 10 |  |  |  |  |  |
| > 16 | O=C1N[C@H]2[C@H](CS[C@H]2CCCCCc2cn(Cc3ccc(F)cc3)nn2)N1 | 0.6 | >40 |  | > 40 |  |  |
| > 16 | Cc1ccc(Cn2cc(CCCCC[C@@H]3SC[C@@H]4NC(=O)N[C@@H]43)nn2)cc1 | > 10 |  |  |  |  |  |
| > 16 | O=C1N[C@H]2[C@H](CS[C@H]2CCCCCc2cn(Cc3ccc(F)c(F)c3)nn2)N1 | > 10 |  |  |  |  |  |
| > 16 | O=C1N[C@H]2[C@H](CS[C@H]2CCCCCc2cn(Cc3ccc(I)cc3)nn2)N1 | 0.56 | >40 |  |  |  |  |
| > 16 | COc1ccc(Cn2cc(CCCCC[C@@H]3SC[C@@H]4NC(=O)N[C@@H]43)nn2)cc1 | > 10 |  |  |  |  |  |
| > 16 | O=C1N[C@H]2[C@H](CS[C@H]2CCCCCc2cn(Cc3ccc(Cl)cc3)nn2)N1 | 1.1 | >40 |  | > 40 |  |  |
| > 16 | CC(C)(C)c1ccc(Cn2cc(CCCCC[C@@H]3SC[C@@H]4NC(=O)N[C@@H]43)nn2)cc1 | 1.1 | >40 |  |  |  |  |
| > 16 | Nc1ccc(Cn2cc(CCCCC[C@@H]3SC[C@@H]4NC(=O)N[C@@H]43)nn2)cc1 | > 10 |  |  |  |  |  |
| > 16 | Cc1cccc(Cn2cc(CCCCC[C@@H]3SC[C@@H]4NC(=O)N[C@@H]43)nn2)c1 | 0.71 | >40 |  |  |  |  |

| Compound | Ki (Biotin--protein ligase) [µM] | Ki [1] [µM] | growth inhibition (GI) (Staphylococcus aureus [2]) [%] | growth inhibition (GI) (Staphylococcus aureus [3]) | Activity [4] [µg/mL] | Ki [5] [µM] | Ratio Ki [6] |
| --- | --- | --- | --- | --- | --- | --- | --- |
| Nc1ccccc1Cn1cc(CCCCC[C@@H]2SC[C@@H]3NC(=O)N[C@@H]32)nn1 | > 16 | 1.48 | >40 | Active |  |  |  |
| O=C1N[C@H]2[C@H](CS[C@H]2CCCCCc2cn(Cc3cccc(F)c3)nn2)N1 | > 16 | 0.28 | >40 | Active | > 40 |  |  |
